ChEMBL document CHEMBL1157456, “Unsymmetric aryl-alkyl disulfide growth inhibitors of methicillin-resistant Staphylococcus aureus and Bacillus anthracis” (Bioorg Med Chem, 2008)
pIC50: −log10 of the molar value. In brackets after ≈: the same amount, converted by molar mass. Activity calls are given as the source filed them. The calls are words filed in the database; no cut-off is given here.

What was measured:
Bacillus anthracis [1] = test: Antibacterial activity against Bacillus anthracis assessed as inhibition zone diameter at 20 ug after 24 hrs by Kirby-Bauer test; assay type: functional; conditions: read-out: IZ
Staphylococcus aureus [2] = test: Antibacterial activity against Staphylococcus aureus ATCC 25923 after 24 hrs by serial dilution method; assay type: functional; conditions: for MIC: ATCC 25923, 24 h
Staphylococcus aureus [3] = test: Antibacterial activity against methicillin-resistant Staphylococcus aureus ATCC 43300 after 24 hrs by serial dilution method; assay type: functional; conditions: ATCC 43300, 24 h
Staphylococcus aureus [4] = test: Antibacterial activity against Staphylococcus aureus ATCC 25923 assessed as inhibition zone diameter at 20 ug after 24 hrs by Kirby-Bauer test; assay type: functional; conditions: ATCC 25923, 24 h, read-out: IZ
Summary of the method: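 Kirby-Bauer on TSA: a 0.5 McFarland saline suspension was spread as a lawn. 6 mm wells were bored and given 20 µL of 1 mg/mL compound in DMSO (20 ug). Plates ran 24 h at 37 °C. Inhibition zone diameter was averaged over 3 trials.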

Bacillus anthracis [5] = test: Antibacterial activity against Bacillus anthracis after 24 hrs by serial dilution method; assay type: functional
[6] = molecular target: T1, Mycobacterial beta-ketoacyl-[acyl-carrier-protein] synthase III (Mycobacterium tuberculosis) (UniProt P9WNG3); test: Inhibition of Mycobacterium tuberculosis FabH
T1 sequence (whole entry): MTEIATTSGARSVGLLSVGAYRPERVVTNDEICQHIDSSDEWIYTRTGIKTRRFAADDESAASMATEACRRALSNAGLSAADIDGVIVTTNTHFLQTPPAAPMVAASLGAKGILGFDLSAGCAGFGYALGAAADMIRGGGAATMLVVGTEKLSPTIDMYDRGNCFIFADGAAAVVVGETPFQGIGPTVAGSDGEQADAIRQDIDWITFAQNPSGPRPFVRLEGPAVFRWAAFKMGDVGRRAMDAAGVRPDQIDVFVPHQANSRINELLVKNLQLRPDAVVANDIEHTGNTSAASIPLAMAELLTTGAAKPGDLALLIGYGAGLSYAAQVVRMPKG

Escherichia coli [7] = test: Inhibition of purified Escherichia coli FabH at 5 uM by trichloroacetic acid precipitation assay relative to control
Summary of the method: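 ecFabH (100 nM monomer) was preincubated 15 min at room temperature with 5 µM disulfide in 50 mM sodium phosphate pH 7.4. Radiolabeled 3-ketoacyl-ACP was formed from [1-14C]acetyl-CoA (40 µM) and malonyl-ACP (10 µM), the latter from a coupled S. glaucescens FabD/ACP system. Product was collected by TCA precipitation. Activity was expressed as % decrease versus a no-compound control, in duplicate.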

Escherichia coli [8] = test: Antibacterial activity against Escherichia coli K12 ATCC 23590 after 24 hrs by serial dilution method; assay type: functional; conditions: K12, 24 h
Escherichia coli [9] = test: Inhibition of purified Escherichia coli FabH at 1 uM by trichloroacetic acid precipitation assay relative to control
Summary of the method: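 Purified ecFabH (100 nM monomer) was preincubated 15 min at room temperature with 1 µM compound in 50 mM sodium phosphate pH 7.4, without CoA. It was then added to [1-14C]acetyl-CoA (40 µM) and malonyl-ACP (10 µM), made with S. glaucescens FabD/ACP. 3-Ketoacyl-ACP was measured by TCA precipitation, as % inhibition versus a no-inhibitor control, in duplicate.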

[10] = Inhibition of Escherichia coli FabH

Compound CSSc1cccc([N+](=O)[O-])c1 has a zone of inhibition at 20 µg/disc (Bacillus anthracis [1]) of 43 mm, an MIC (Staphylococcus aureus [2]) of 16 µg/mL (≈ 79.5 µM) and an MIC (Staphylococcus aureus [3]) of 64 µg/mL (≈ 318 µM). For the same compound, the zone of inhibition at 20 µg/disc (Staphylococcus aureus [4]) was 36 mm and the MIC (Bacillus anthracis [5]) was 8 µg/mL (≈ 39.7 µM).

CSSc1ccc(C)c(C)c1 gave a zone of inhibition at 20 µg/disc (Staphylococcus aureus [4]) of 10 mm.

For CCCCCCCCCCOC(=O)SSCCO, the Activity [6] was “Active”.

In the case of CCCCSSc1ccc([N+](=O)[O-])cc1, the inhibition (Escherichia coli [7]) was 93%, the MIC (Escherichia coli [8]) was 96 µg/mL (≈ 394 µM) and the MIC (Staphylococcus aureus [2]) was 1 µg/mL (≈ 4.11 µM). For the same compound, the MIC (Staphylococcus aureus [3]) was 32 µg/mL (≈ 131 µM) and the MIC (Bacillus anthracis [5]) was 1 µg/mL (≈ 4.11 µM).

Work on CSSc1ccccn1 yielded a zone of inhibition at 20 µg/disc (Staphylococcus aureus [4]) of 23 mm.

For CSSc1ccc(NC(C)=O)cc1, the zone of inhibition at 20 µg/disc (Staphylococcus aureus [4]) was 20 mm.

In the case of O=C(O)c1cc([N+](=O)[O-])ccc1SSc1ccc([N+](=O)[O-])cc1C(=O)O, the Activity (Staphylococcus aureus [2]) was “inactive”.

For CCC(C)SSc1ccccc1[N+](=O)[O-] (configuration not stated), the zone of inhibition at 20 µg/disc (Bacillus anthracis [1]) was 23 mm, the MIC (Staphylococcus aureus [2]) was 32 µg/mL (≈ 131 µM) and the MIC (Staphylococcus aureus [3]) was 32 µg/mL (≈ 131 µM). For the same compound, the zone of inhibition at 20 µg/disc (Staphylococcus aureus [4]) was 24 mm and the MIC (Bacillus anthracis [5]) was 32 µg/mL (≈ 131 µM).

Work on CCOc1cccc(SSC)c1 yielded a zone of inhibition at 20 µg/disc (Staphylococcus aureus [4]) of 9 mm.

Compound CCCSSc1ccc([N+](=O)[O-])cc1 has an inhibition (Escherichia coli [7]) of 91%, an MIC (Escherichia coli [8]) of 64 µg/mL (≈ 279 µM) and an MIC (Staphylococcus aureus [2]) of 16 µg/mL (≈ 69.8 µM). For the same compound, the MIC (Staphylococcus aureus [3]) was 16 µg/mL (≈ 69.8 µM), the zone of inhibition at 20 µg/disc (Staphylococcus aureus [4]) was 43 mm and the MIC (Bacillus anthracis [5]) was 1 µg/mL (≈ 4.36 µM).

CSSc1ccc(N)cc1 showed a zone of inhibition at 20 µg/disc (Staphylococcus aureus [4]) of 0 mm.

CSSc1ccc([N+](=O)[O-])cc1 showed an inhibition (Escherichia coli [7]) of 94%, an MIC (Escherichia coli [8]) of 16 µg/mL (≈ 79.5 µM) and an MIC (Staphylococcus aureus [2]) of 16 µg/mL (≈ 79.5 µM). The MIC (Staphylococcus aureus [3]) was 32 µg/mL (≈ 159 µM), the zone of inhibition at 20 µg/disc (Staphylococcus aureus [4]) was 35 mm and the MIC (Bacillus anthracis [5]) was 1 µg/mL (≈ 4.97 µM).

CSSc1ccc(F)c(F)c1 showed a zone of inhibition at 20 µg/disc (Staphylococcus aureus [4]) of 11 mm.

Compound CCSSc1ccccc1[N+](=O)[O-] has a zone of inhibition at 20 µg/disc (Bacillus anthracis [1]) of 35 mm, an MIC (Staphylococcus aureus [2]) of 16 µg/mL (≈ 74.3 µM) and an MIC (Staphylococcus aureus [3]) of 32 µg/mL (≈ 149 µM). The zone of inhibition at 20 µg/disc (Staphylococcus aureus [4]) was 40 mm and the MIC (Bacillus anthracis [5]) was 16 µg/mL (≈ 74.3 µM).

For CC1(C)S[C@@H]2[C@H](NC(=O)Cc3ccccc3)C(=O)N2[C@H]1C(=O)O [PENICILLIN G], the MIC (Staphylococcus aureus [2]) was 0.03 µg/mL (≈ 0.0897 µM), the MIC (Staphylococcus aureus [3]) was 64 µg/mL (≈ 191 µM) and the zone of inhibition at 20 µg/disc (Staphylococcus aureus [4]) was 33 mm.

For CSc1ccc([N+](=O)[O-])cc1, the Activity (Staphylococcus aureus [2]) was “inactive”.

CC(C)SSc1ccccc1[N+](=O)[O-] showed a zone of inhibition at 20 µg/disc (Bacillus anthracis [1]) of 27 mm, an MIC (Staphylococcus aureus [2]) of 16 µg/mL (≈ 69.8 µM) and an MIC (Staphylococcus aureus [3]) of 32 µg/mL (≈ 140 µM). It also gave a zone of inhibition at 20 µg/disc (Staphylococcus aureus [4]) of 31 mm and an MIC (Bacillus anthracis [5]) of 32 µg/mL (≈ 140 µM).

Compound CCC(C)SN1C(=O)[C@H](OC)[C@@H]1c1ccccc1Cl (some centres not stated) has an inhibition (Escherichia coli [9]) of 30%.

CSSCCNC(=O)CCNC(=O)[C@@H](O)C(C)(C)COP(=O)(O)OP(=O)(O)OC[C@H]1O[C@@H](n2cnc3c(N)ncnc32)[C@H](O)[C@@H]1OP(=O)(O)O gave a pIC50 [10] of 4.24.

In the case of CCC(C)SSc1ccc([N+](=O)[O-])cc1 (configuration not stated), the inhibition (Escherichia coli [7]) was 96%, the MIC (Escherichia coli [8]) was 128 µg/mL (≈ 526 µM) and the MIC (Staphylococcus aureus [2]) was 0.8 µg/mL (≈ 3.29 µM). It also gave an MIC (Staphylococcus aureus [3]) of 1 µg/mL (≈ 4.11 µM) and an MIC (Bacillus anthracis [5]) of 0.5 µg/mL (≈ 2.05 µM).

In the case of CSSc1ccccc1[N+](=O)[O-], the zone of inhibition at 20 µg/disc (Bacillus anthracis [1]) was 31 mm, the MIC (Staphylococcus aureus [2]) was 16 µg/mL (≈ 79.5 µM) and the MIC (Staphylococcus aureus [3]) was 32 µg/mL (≈ 159 µM). The zone of inhibition at 20 µg/disc (Staphylococcus aureus [4]) was 37 mm and the MIC (Bacillus anthracis [5]) was 16 µg/mL (≈ 79.5 µM).

With CSSCc1ccc([N+](=O)[O-])cc1 the Activity (Staphylococcus aureus [2]) was “Active” and the MIC (Bacillus anthracis [5]) was 32 µg/mL (≈ 149 µM).

With CC(C)SSc1ccc([N+](=O)[O-])cc1 the inhibition (Escherichia coli [7]) was 98.5%, the MIC (Escherichia coli [8]) was 96 µg/mL (≈ 419 µM) and the MIC (Staphylococcus aureus [2]) was less than 0.125 µg/mL. It also gave an MIC (Staphylococcus aureus [3]) of less than 0.125 µg/mL and an MIC (Bacillus anthracis [5]) of 0.125 µg/mL (≈ 0.545 µM).

With CC(C)SSc1cccc([N+](=O)[O-])c1 the MIC (Staphylococcus aureus [2]) was less than 0.125 µg/mL, the MIC (Staphylococcus aureus [3]) was 16 µg/mL (≈ 69.8 µM) and the MIC (Bacillus anthracis [5]) was 1 µg/mL (≈ 4.36 µM).

Work on CN[C@H](CC(C)C)C(=O)N[C@H]1C(=O)N[C@@H](CC(N)=O)C(=O)N[C@H]2C(=O)N[C@H]3C(=O)N[C@H](C(=O)N[C@H](C(=O)O)c4cc(O)cc(O)c4-c4cc3ccc4O)[C@H](O)c3ccc(c(Cl)c3)Oc3cc2cc(c3O[C@@H]2O[C@H](CO)[C@@H](O)[C@H](O)[C@H]2O[C@H]2C[C@](C)(N)[C@H](O)[C@H](C)O2)Oc2ccc(cc2Cl)[C@H]1O [VANCOMYCIN] yielded an MIC (Staphylococcus aureus [2]) of 0.25 µg/mL (≈ 0.173 µM) and a zone of inhibition at 20 µg/disc (Staphylococcus aureus [4]) of 27 mm.

In the case of CCSSc1cccc([N+](=O)[O-])c1, the zone of inhibition at 20 µg/disc (Bacillus anthracis [1]) was 40 mm, the MIC (Staphylococcus aureus [2]) was 8 µg/mL (≈ 37.2 µM) and the MIC (Staphylococcus aureus [3]) was 64 µg/mL (≈ 297 µM). For the same compound, the zone of inhibition at 20 µg/disc (Staphylococcus aureus [4]) was 45 mm and the MIC (Bacillus anthracis [5]) was 8 µg/mL (≈ 37.2 µM).

Compound CSSc1ccccc1CO has a zone of inhibition at 20 µg/disc (Staphylococcus aureus [4]) of 14 mm.

In the case of CO[C@H]1C(=O)N(SC)[C@H]1c1ccccc1Cl, the inhibition (Escherichia coli [9]) was 89%.

For CCSSc1ccc([N+](=O)[O-])cc1, the inhibition (Escherichia coli [7]) was 98%, the MIC (Escherichia coli [8]) was 16 µg/mL (≈ 74.3 µM) and the MIC (Staphylococcus aureus [2]) was 1 µg/mL (≈ 4.64 µM). For the same compound, the MIC (Staphylococcus aureus [3]) was 16 µg/mL (≈ 74.3 µM) and the MIC (Bacillus anthracis [5]) was 0.25 µg/mL (≈ 1.16 µM).

With CCC(C)SSc1cccc([N+](=O)[O-])c1 (configuration not stated) the zone of inhibition at 20 µg/disc (Bacillus anthracis [1]) was 41 mm, the MIC (Staphylococcus aureus [2]) was 8 µg/mL (≈ 32.9 µM) and the MIC (Staphylococcus aureus [3]) was 32 µg/mL (≈ 131 µM). It also gave a zone of inhibition at 20 µg/disc (Staphylococcus aureus [4]) of 45 mm and an MIC (Bacillus anthracis [5]) of 8 µg/mL (≈ 32.9 µM).

With CSSCCc1ccc([N+](=O)[O-])cc1 the Activity (Staphylococcus aureus [2]) was “Active” and the MIC (Bacillus anthracis [5]) was 64 µg/mL (≈ 279 µM).
